HCV NS3 hel inh = inhibitors of HCV NS3 helicase, primary screen, biochemical, Cy5 molecular beacon fluorescence | Hepatitis C virus NS3 helicase | NS3 helicase DNA unwinding | inhibition, % at 10.9 µM | hit rate 0.56% among 290,000 | AID 1800, 2009;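 active = inhibition above the mean of all tested compounds plus 3 SD, set per campaign, cut at about 35% in these data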;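 note: 0% = DMSO wells and 100% = thioflavine S control wells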
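Test system: hepatitis C virus NS3 helicase domain fragment enzyme. Also added: annealed dual-labelled DNA beacon duplex, ATP-started. Timing: 60 min unwinding reaction at 25 °C after ATP addition. Technique: Cy5 fluorescence. Measure: % inhibition of unwinding.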
GRIN3A LBD mod = binders of NR3A ligand-binding domain, primary screen, biophysical, differential scanning fluorimetry, uHTS. Glutamate receptor ionotropic, NMDA 3A (GRIN3A) ligand-binding domain. NR3A LBD differential scanning fluorimetry, Tm shift; 0% = protein alone, 100% = glycine-bound protein. Tm shift relative to glycine control, % at 25 µM. hit rate 2.5% among 340,000. AID 1259313, 2017;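 active = melting temperature shift of at least 10% of the positive control shift, at one fixed dose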
ZTA DNA inh = counter-screen for EBNA-1 inhibitors: inhibitors of Epstein-Barr virus ZTA. hit rate 0.15% among 320,000. P03206. ZTA-DNA binding, fluorescence polarization. inhibition, % at 11 µM. AID 2234; in the data active = inhibition above about 33%
Target sequence (P03206 whole entry, looked up): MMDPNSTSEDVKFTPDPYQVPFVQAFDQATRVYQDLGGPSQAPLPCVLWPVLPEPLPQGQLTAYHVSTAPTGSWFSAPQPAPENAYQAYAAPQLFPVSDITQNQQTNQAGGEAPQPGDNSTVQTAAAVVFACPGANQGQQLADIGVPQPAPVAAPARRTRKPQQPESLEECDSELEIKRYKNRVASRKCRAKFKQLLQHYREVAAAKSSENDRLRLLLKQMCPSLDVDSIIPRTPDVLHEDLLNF
FGF22 binding = binders of human FGF22 protein, primary screen, FGF22 synaptogenesis inhibitor project, biophysical, thermal shift, single point; Fibroblast growth factor 22 (Homo sapiens), Q9HCT0; recombinant FGF22 thermal shift, SYPRO orange fluorescence; percent of sucrose octasulfate shift, DMSO zero; activity (Tm shift, normalised), % at 9.99 µM; hit rate 1.5% among 340,000; AID 651658, 2012;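 active = mean Tm shift, scaled 0 neutral to 100 positive control, at about 1.3% or above, every replicate too, limit read from the data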
Target sequence (Q9HCT0 whole entry, looked up): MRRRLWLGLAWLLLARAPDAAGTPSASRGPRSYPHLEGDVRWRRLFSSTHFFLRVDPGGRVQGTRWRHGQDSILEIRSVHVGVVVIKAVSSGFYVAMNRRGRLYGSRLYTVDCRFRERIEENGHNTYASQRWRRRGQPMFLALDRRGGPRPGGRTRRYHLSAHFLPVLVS
DNA FID counter = compounds displacing fluorescent DNA intercalator, primary screen, artefact control for HCV NS3 helicase inhibitor project, biochemical, FID fluorescence. DNA fluorescent intercalator displacement. inhibition, % at 7.9 µM. hit rate 0.17% among 290,000. AID 1845, 2009; in the data active = inhibition above about 37%;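 note: 0% = vehicle and 100% = reference compound; higher means more ethidium bromide displaced from hairpin DNA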
EBNA-1 inh = EBNA-1 DNA-binding inhibitors, primary screen, biochemical, fluorescence polarization; hit rate 0.34% among 300,000; inhibition, % at 14.8 µM; in the data active = inhibition above about 28%
* = called active by the depositor; · = not tested or not shown. A selection: hits, their analogues and other compounds. The true share with any hit is near 3.6%.

SMILES	HCV NS3 hel inh	GRIN3A LBD mod	ZTA DNA inh	FGF22 binding	DNA FID counter	EBNA-1 inh
COc1ccc(S(=O)(=O)N[C@@H]2CC[C@H](CCn3cc(C(C)C)nn3)O[C@@H]2CO)cc1	·	·	·	0	·	·
CC1SC(=NC(=O)c2ccncc2)NC1=O (stereo unspecified)	7	0	4	44*	7	4
CC1CCN(S(=O)(=O)c2ccc(NC(=O)c3ccncc3)cc2)CC1	1	12*	1	0	-26	-10
O=C(NNC(=O)c1cccc2ccccc12)c1cccc(Br)c1	·	4	·	0	·	·
COc1cc(/C=C(\NC(=O)c2ccccc2)C(=O)NCC(=O)O)c([N+](=O)[O-])cc1OC	2	-7	-10	·	2	2
COc1ccc(C(=O)Nc2ccc(-c3ccc(NC(=O)c4ccc(OC)cc4)c(OC)c3)cc2OC)cc1	4	28*	9	·	0	8
Cn1c(=O)c2cc(NC(=S)NCc3ccccc3F)ccc2n1Cc1ccccc1	·	·	·	0	·	·
COc1ccc(-c2csc(NC(=O)c3ccccc3NS(=O)(=O)c3ccc(C)cc3)n2)cc1	22	29*	1	·	-25	0
CN(C)CCNc1c2c(nc3ccccc13)CCC2	2	0	-16	0	45*	-5
COc1cc(/C=N/NC(=O)CCC(=O)Nc2ccc(Br)cc2)ccc1O	2	-5	10	0	-3	1
CC(C)N1CCN(Cc2cccs2)CC1CCO (stereo unspecified)	13	1	·	0	-6	·
O=C(CCN1CCCCC1)N[C@@H]1CC[C@H](CCn2cc(-c3ccccc3)nn2)O[C@H]1CO	·	·	·	0	·	·
C#CCOCCOCCOCCNc1nc(N2CCN(C(=O)[C@H]([C@@H](C)CC)n3cc([C@@H](N)CC(C)C)nn3)CC2)nc(N2CCN(C(=O)[C@H](CCCCN)n3cc([C@@H](N)CO)nn3)CC2)n1	-57	5	-17	·	38*	6
COCC#Cc1ccc2c(c1)O[C@@H](CN(C)C(=O)C1CC1)[C@@H](C)CN([C@@H](C)CO)S2(=O)=O	·	·	·	0	·	·
CCC(=O)c1ccc(OCc2ccc(C#N)cc2)cc1	-1	1	-8	0	-4	-22
CC(C)(C)c1ccccc1NC(=O)Cn1cnc2cc([N+](=O)[O-])ccc2c1=O	10	0	-7	43*	-2	-5
COc1ccc(C(=O)Nc2ccc(S(=O)(=O)Nc3cc(C)nc(C)n3)cc2)c(OC)c1	0	5	-5	·	-14	-3
CCN(C(=O)CSc1nnc(-c2c[nH]c3ccccc23)o1)C1CCS(=O)(=O)C1 (stereo unspecified)	10	-3	-1	43*	-7	3
C=CCNc1nc2ccccc2nc1NS(=O)(=O)c1ccc(OC)cc1	11	1	-14	0	-21	-9
Fc1cc(F)cc(NC(=S)NCCCN2CCOCC2)c1	2	1	4	43*	12	1
Nc1ncnc2c1ncn2[C@@H]1O[C@H](CNC(=O)[C@@H]2CCN2)[C@@H](O)[C@H]1O	·	15*	·	0	·	·
CN(CC(=O)Nc1ccc(Cl)c(C(F)(F)F)c1)C(=O)c1cc(-c2ccncc2)nc2ccccc12	·	21*	-13	·	·	-6
COc1cccc(NC(=O)Nc2nnc(CC(=O)Nc3ccccc3)s2)c1	-6	23*	-7	0	-2	-1
O=C(O)c1ccc(-c2noc(-c3cccc(C(F)(F)F)c3)n2)cc1	·	13*	-9	·	·	-1
O=[N+]([O-])c1ccc(N/N=C\c2ccccc2OCc2ccccc2)cc1	-3	20*	8	0	4	8
SMILES	HCV NS3 hel inh	GRIN3A LBD mod	ZTA DNA inh	FGF22 binding	DNA FID counter	EBNA-1 inh
COC(=O)c1ccc(NC(=O)Nc2ccc3c(c2)nc(C)n3C)cc1	-15	25*	8	0	11	4
CCC(=O)N1C[C@@H](C)[C@@H](OC)CN(C)C(=O)c2ccc(NC(=O)C3CC3)cc2OC[C@H]1C	·	·	·	0	·	·
CC(C)(C)c1cc(CCC(=O)Nc2ccncc2)cc(C(C)(C)C)c1O	-34	1	2	18*	0	4
COc1ccc(S(=O)(=O)N(C)C[C@H]2Oc3c(NC(=O)c4ccc(-c5nccs5)cc4)cccc3C(=O)N([C@@H](C)CO)C[C@@H]2C)cc1	·	·	·	0	·	·
Cc1ccc(S(=O)(=O)N[C@@H]2CC[C@@H](CCn3cc(C4CC4)nn3)O[C@H]2CO)cc1	·	·	·	0	·	·
COc1ccc(NS(=O)(=O)c2ccc(N/N=C(\C)c3ccncc3)c([N+](=O)[O-])c2)cc1	-16	21*	-30	1	-1	-6
COc1ccc2c3c([nH]c2c1)[C@@H](CO)N(C(=O)C1CCC1)CC31CN(S(C)(=O)=O)C1	·	·	·	0	·	·
Cc1nnc2nc(-c3ccccc3)nc(-c3ccccc3)n12	-3	12*	-17	-1	-15	-8
COc1ccc(CCNC(=O)c2ccc(Cl)cc2Cl)cc1	-4	-1	-8	·	-6	-17
CCc1ccc(NC(=S)Nc2ccc3cn[nH]c3c2)cc1	5	14*	0	1	-1	-8
CCc1ccccc1NC(=O)CSc1ccsc1[N+](=O)[O-]	7	-1	2	·	0	7
Cc1ccc(NC(=S)NC2CCCCC2)cc1S(=O)(=O)N(C)C	-4	-3	2	2.7*	-15	-7
CNc1nc(Cl)c(SC)c(NCc2cccc(OC)c2)n1	-2	17*	3	0	-21	5
C[C@H](CO)N1C[C@H](C)[C@@H](CN(C)S(=O)(=O)c2ccc(Cl)cc2)Oc2ccc(NC(=O)c3ccncc3)cc2CC1=O	·	·	·	0	·	·
C/C=C/c1ccc(C2[C@H]3CNC[C@@H]2N3C(=O)Nc2ccc(C(F)(F)F)cc2)cc1 (stereo partly specified)	·	·	·	0	·	·
O=S(=O)([N-]c1nc2ccccc2nc1-[n+]1ccccc1)c1ccc(F)cc1	7	1	14	45*	-2	-6
CCc1c(C)nc(SCC(=O)N2CCN(c3ccccc3OC)CC2)[nH]c1=O	1	-2	-15	1	2	11
COc1ccc(C2Nc3ccccc3C(=O)N2c2ccccc2)cc1CSc1ccccn1 (stereo unspecified)	-6	18*	-2	0	-11	1
C[C@@H]1CCCCO[C@@H](CN(C)Cc2ccc(C(F)(F)F)cc2)[C@@H](C)CN([C@@H](C)CO)C(=O)c2cc(NS(=O)(=O)c3cn(C)cn3)ccc2O1	·	·	·	0	·	·
Cc1ccc(NC2Sc3ccccc3NC2=O)cc1 (stereo unspecified)	4	13*	-2	0	-4	-4
COc1ccc(OCC(=O)NCCc2c[nH]c3ccccc23)cc1	-4	1	4	1	-21	-1
CC(=O)c1ccc(S(=O)(=O)N(C)CC(=O)Nc2cc(C)on2)cc1	·	0	·	0	·	·
COc1ccc2c3c(n(C)c2c1)[C@H](CO)N(Cc1cccc(F)c1)CC31CCN(C)CC1	·	·	·	0	·	·
CCC(=O)Nc1ccc2c(c1)OC[C@H](C)N(C(=O)Cc1ccccn1)C[C@H](C)[C@H](OC)CN(C)C2=O	·	·	·	0	·	·

Screening results from PubChem.
